The list is not random: actives were taken first. Their share in the collection is about 1.5%.
PG9 binder = small molecules binding HIV-1 gp120 antibody PG9. AID 624416. TR-FRET gp120-PG9 antibody binding. inhibition, % at 6.7 µM. actives 0.43% (n = 360,000); in the data active means inhibition above about 8.5%
NR2E3 ag-1 = agonists of human NR2E3 nuclear receptor | CHO-S Gal4-NCOR/VP16-NR2E3 two-hybrid, luciferase | inhibition of corepressor binding, % at 3.98 µM | actives 0.35% (n = 360,000) | AID 602229;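 active means inhibition above the mean of all tested compounds plus 3 SD, cut at about 70% in these data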;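 further: higher means lower luciferase signal from less NR2E3 corepressor binding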
Target sequence (Q9Y5X4 whole entry, looked up, the tested form may be a part): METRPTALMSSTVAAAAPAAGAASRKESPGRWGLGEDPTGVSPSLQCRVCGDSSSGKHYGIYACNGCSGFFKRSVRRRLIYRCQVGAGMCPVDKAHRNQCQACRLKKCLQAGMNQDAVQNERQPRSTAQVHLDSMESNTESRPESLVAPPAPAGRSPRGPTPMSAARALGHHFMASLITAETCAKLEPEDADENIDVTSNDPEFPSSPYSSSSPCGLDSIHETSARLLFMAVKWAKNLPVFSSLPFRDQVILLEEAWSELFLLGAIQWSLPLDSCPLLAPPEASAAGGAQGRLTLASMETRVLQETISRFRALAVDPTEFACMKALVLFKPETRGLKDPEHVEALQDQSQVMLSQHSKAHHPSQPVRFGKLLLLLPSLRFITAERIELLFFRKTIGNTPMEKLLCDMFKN
NR2E3 ag-2 = activates human photoreceptor nuclear receptor NR2E3; Q9Y5X4; inhibition of corepressor binding, % at 4.78 µM; actives 0.12% (n = 320,000); AID 2300; GST-NR2E3/biotin-RetCOR TR-FRET, 1536-well;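 active means percent inhibition above the cutoff of mean plus 3 SD of all tested compounds, set per screening campaign, cut at about 20% in these data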
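Assay system: NR2E3–RetCOR corepressor complex. Quantity: 1.35 nM GST-NR2E3. Buffer or medium: pH 7.5 Tris-based buffer. Reagent: biotinylated RetCOR corepressor at 7 nM final. Schedule: 5 h at 4 °C. Detection: TR-FRET, emission read at 617 and 671 nm. Replicates: one well per compound, singlicate testing.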
Rev-erbA mod = modulates human Rev-erb alpha binding to DNA. P20393. Rev-erbα–FITC-DNA binding, fluorescence polarization, 90 min. activity, % at 10 µM. actives 0.79% (n = 370,000). AID 1259318;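 active means activity above about 14%, limit read from the data; passing the limit was not always enough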
Rev-erbA confirm = confirmation of modulators of human Rev-erb alpha DNA binding. shares compounds with Rev-erbA mod. Rev-erb alpha FITC-DNA binding, fluorescence polarization, 90 min. activation, % at 25 µM. actives 61% (n = 3,000). AID 1259319;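 active means activation at or above a set limit, or at least 3 SD above the negative control mean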
RORg DNA counter = affects RORgamma DNA binding in a Rev-erb alpha counter-screen; shares compounds with Rev-erbA mod; purified RORgamma protein-FITC-DNA binding, fluorescence polarization; IC50, µM; actives 8% (n = 910);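 active means Compounds whose fitted half-maximal concentration for disrupting protein-DNA binding is below 10 micromolar; the record names Rev-erb in its text, so the target is in doubt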
A number is an active result.

Results for CC(C)c1ccc(N=C(N)N=C(N)N)cc1 ?
PG9 binder: inactive; NR2E3 ag-1: inactive; NR2E3 ag-2: inactive; Rev-erbA mod: inactive

Results for CC(C)Nc1ccc(Nc2ccnc3cc4ccccc4cc23)cc1 ?
PG9 binder: inactive; NR2E3 ag-1: inactive; NR2E3 ag-2: inactive; Rev-erbA mod: inactive

Results for COc1ccc(/C=C2/SC(=O)N(CCC(=O)Nc3ccc(C)cc3)C2=O)cc1OC ?
PG9 binder: inactive; NR2E3 ag-2: inactive; Rev-erbA mod: 30.3; Rev-erbA confirm: 25.3

What do the screens show for `CC(=O)c1cc2c(cc1N/C(=N/S(=O)(=O)c1ccc(C)cc1)c1ccccc1)OCO2`?
PG9 binder: inactive; NR2E3 ag-1: inactive; NR2E3 ag-2: inactive; Rev-erbA mod: inactive

What do the screens show for `COC(=O)c1cn(NC(=O)Cc2cccc(OC)c2)c(=O)c2ccccc12`?
PG9 binder: inactive; NR2E3 ag-1: inactive; NR2E3 ag-2: inactive; Rev-erbA mod: inactive

Results for COc1ccc(NC(=O)CSc2nc3ccccc3c(=O)n2-c2ccc3c(c2)OCO3)c(OC)c1 ?
PG9 binder: inactive; NR2E3 ag-1: inactive; NR2E3 ag-2: inactive; Rev-erbA mod: 84; Rev-erbA confirm: 127; RORg DNA counter: inactive

What do the screens show for `COc1ccc(Cc2nnc(NC(=O)C3CCN(C(=O)c4ccco4)CC3)s2)cc1`?
PG9 binder: inactive; NR2E3 ag-1: inactive; NR2E3 ag-2: inactive; Rev-erbA mod: inactive

How did Cc1cccc(NC(=O)Nc2cnccn2)c1C do in these assays?
PG9 binder: inactive; NR2E3 ag-1: inactive; NR2E3 ag-2: inactive; Rev-erbA mod: 18; Rev-erbA confirm: inactive

How did Cc1nn(C)cc1NC(=O)C[C@H]1CC[C@H]2[C@@H](COc3ccc(NC(=O)Nc4ccccc4)cc3C(=O)N2C)O1 do in these assays?
Rev-erbA mod: 42.4; Rev-erbA confirm: 21.2

Results for Cc1ccc(/C(O)=C2/C(=O)C(=O)N(c3ccccn3)C2c2ccc(F)cc2)cc1 (stereo not given) ?
PG9 binder: inactive; NR2E3 ag-1: inactive; NR2E3 ag-2: inactive; Rev-erbA mod: inactive

How did CC(=O)c1c2c3c(cccc3n(C)c1=O)C(=O)c1ccccc1-2 do in these assays?
NR2E3 ag-2: inactive

Results for CC1CN(S(=O)(=O)c2cccc(C(=O)OCC(=O)N3CCCCCC3)c2)CC(C)O1 (stereo not given) ?
PG9 binder: inactive; NR2E3 ag-1: inactive; Rev-erbA mod: inactive

What do the screens show for `N=C1C(c2nc3ccccc3s2)=C(O)CN1C1CCCCC1`?
PG9 binder: inactive; NR2E3 ag-1: inactive; NR2E3 ag-2: inactive; Rev-erbA mod: 20; Rev-erbA confirm: inactive

Results for Cc1ccc(-c2nc(N)c3c(-c4ccc(C)cc4)nn(C(C)(C)C)c3n2)cc1 ?
PG9 binder: inactive; NR2E3 ag-1: inactive; NR2E3 ag-2: inactive; Rev-erbA mod: 30; Rev-erbA confirm: inactive

How did CCOc1ccc(CNC(=O)Cn2c(=O)c3cccn3c3ccccc32)cc1 do in these assays?
PG9 binder: inactive; NR2E3 ag-1: inactive; NR2E3 ag-2: inactive; Rev-erbA mod: 39; Rev-erbA confirm: 24

What do the screens show for `CN(Cc1ccccc1)C(=O)OCc1cn(Cc2ccc(F)c(F)c2)nn1`?
Rev-erbA mod: inactive

Results for CSc1nnc2c3ccccc3n(CCc3ccccc3)c2n1 ?
PG9 binder: inactive; NR2E3 ag-1: inactive; NR2E3 ag-2: inactive; Rev-erbA mod: inactive

How did COc1ccc(-c2cc(C(=O)Nc3cccnc3Cl)no2)cc1OC do in these assays?
PG9 binder: inactive; NR2E3 ag-1: inactive; NR2E3 ag-2: inactive; Rev-erbA mod: 38.8; Rev-erbA confirm: 35.3; RORg DNA counter: inactive

Results for Cc1ccc(C)c(Nc2nc3c(S(=O)(=O)c4ccccc4)nnn3c3ccccc23)c1 ?
PG9 binder: inactive; NR2E3 ag-1: inactive; NR2E3 ag-2: inactive; Rev-erbA mod: 63; Rev-erbA confirm: 33; RORg DNA counter: inactive

What do the screens show for `CNc1nc2c(-c3ccc(Cl)cc3)nnn2c2ccccc12`?
PG9 binder: inactive; NR2E3 ag-1: inactive; NR2E3 ag-2: inactive; Rev-erbA mod: 18.1; Rev-erbA confirm: inactive

What do the screens show for `CCOCCCNc1nc2c(C)cccn2c(=O)c1/C=C1\SC(=S)N(C(C)CC)C1=O` (stereo not given)?
PG9 binder: inactive; NR2E3 ag-1: inactive; NR2E3 ag-2: inactive; Rev-erbA mod: 23.4; Rev-erbA confirm: inactive

How did Cc1cc(C)n2nc(SCC(=O)c3ccccc3)nc2n1 do in these assays?
PG9 binder: inactive; NR2E3 ag-1: inactive; NR2E3 ag-2: inactive; Rev-erbA mod: inactive

Results for CC1(C)Cc2nc3sc4c(OCc5ccccc5)ncnc4c3cc2CO1 ?
PG9 binder: inactive; NR2E3 ag-1: inactive; NR2E3 ag-2: inactive; Rev-erbA mod: 38; Rev-erbA confirm: 20

Results for O=C(CSc1nnc2c(n1)[nH]c1ccc(S(=O)(=O)N3CCOCC3)cc12)Nc1ccc(F)c(F)c1 ?
PG9 binder: inactive; NR2E3 ag-1: inactive; NR2E3 ag-2: inactive; Rev-erbA mod: 45; Rev-erbA confirm: inactive

Results for O=C(Nc1ccc2nn(-c3ccccc3)nc2c1)c1ccc(Br)o1 ?
PG9 binder: inactive; NR2E3 ag-1: inactive; NR2E3 ag-2: inactive; Rev-erbA mod: 37; Rev-erbA confirm: 26

Results for O=C(O)CN1C(=O)/C(=C\c2cn(CC(=O)N3CCOCC3)c3ccccc23)SC1=S ?
PG9 binder: inactive; NR2E3 ag-1: inactive; NR2E3 ag-2: inactive; Rev-erbA mod: 38.6; Rev-erbA confirm: 38.7; RORg DNA counter: inactive

Results for CCOC(=O)c1sc(NC(=O)CCc2ccc(OC)cc2)nc1C ?
PG9 binder: inactive; NR2E3 ag-1: inactive; NR2E3 ag-2: inactive; Rev-erbA mod: 27; Rev-erbA confirm: inactive

What do the screens show for `CCOC(=O)[C@@]12CCCC3=C1N(CCC3)C(=O)[C@H]2CC(=O)NCCCOC`?
Rev-erbA mod: inactive

How did O=C(Nc1ccccc1)c1ccc(N2CCN(c3ccccc3)CC2)c(S(=O)(=O)N2CCOCC2)c1 do in these assays?
PG9 binder: inactive; NR2E3 ag-1: inactive; NR2E3 ag-2: inactive; Rev-erbA mod: 61; Rev-erbA confirm: 29

How did Fc1ccccc1COc1cccc(/C=N/n2cnnc2)c1 do in these assays?
PG9 binder: inactive; NR2E3 ag-1: inactive; NR2E3 ag-2: inactive; Rev-erbA mod: inactive

Results for Cc1cc(C(=O)OCCCN(C)C2CN(Cc3cn(Cc4ccccc4C(F)(F)F)nn3)S(=O)(=O)C2)no1 (stereo not given) ?
Rev-erbA mod: inactive

How did CSc1nc(N)c(C#N)c(-c2ccc(Cl)cc2)c1C#N do in these assays?
PG9 binder: inactive; NR2E3 ag-1: inactive; NR2E3 ag-2: inactive; Rev-erbA mod: 60; Rev-erbA confirm: 45; RORg DNA counter: inactive

What do the screens show for `C=CCNC(=O)c1ccc(-c2nc(-c3ccc(Cl)cc3Cl)cs2)cc1`?
PG9 binder: inactive; NR2E3 ag-1: inactive; NR2E3 ag-2: inactive; Rev-erbA mod: 31.4; Rev-erbA confirm: 44.3; RORg DNA counter: inactive
